The series has as its system MS2 coat protein. In words: apparent Kd, MS2 coat protein; higher = weaker binding; RNA-MaP array; FMN 200 µM where present. The method, boiled down: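 The apparent Kd comes from binding curves fitted cluster by cluster, filtered, and summarised as a median. Those curves followed SNAP-549-labelled MS2 coat protein from 0.7 or 1.5 nM, doubling to 3 µM, on Illumina sequencing-chip clusters where stalled E. coli RNA polymerase had transcribed the designs, without and then with constant ligand. The buffer was 100 mM Tris-HCl pH 7.5, 80 mM KCl, 4 mM MgCl2, BSA, DTT, yeast tRNA and Tween-20, and green signal was normalised to red-channel RNA signal and control-cluster median Fmax.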

The mark [1] stands for this setting: designed as: OFF switch for flavin mononucleotide, no ligand.
Setting [2] is: ligand present: flavin mononucleotide, designed as: OFF switch for flavin mononucleotide.
Where [3] appears, read: designed as: ON switch for flavin mononucleotide, no ligand.
Where [4] appears, read: ligand present: flavin mononucleotide, designed as: ON switch for flavin mononucleotide.

As for “AAAGCACGAGGAUAUACAUGAGGAUCACCCAUGUAUAAAAAAAAAAAAAAAUCCUCAUGUAGAAGGCGUGCAAA”, the “apparent Kd” value was found to be 53.6 nM under setting [1] and 41 nM under setting [2].

“CCCUCACAUGAGGAUCACCCAUGUUAGGAUAUCUACCAGGAGCUUUGAAUUGCCCAACGGAGAAGGAACGUGCA”: the “apparent Kd” value amounted to 16.9 nM under setting [1] and 17.4 nM under setting [2].

On to “GUGUACAGAGGAUAUGCACGAGUAGUUACGAAAGUAACUAUACAUGAGGAUCACCCAUGUAGAAGGCUGUACAC”, for which the “apparent Kd” value runs as follows: under setting [1], 13.5 nM; under setting [2], 16.6 nM.

For the sequence “CCUCAACAGUAGGAUAUCAUAUAACUAUUGUGAUGAGAAGGACUGACAUGAGGAUCACCCAUGUUAACGUGAUA”, the “apparent Kd” value under setting [1] worked out at 18 nM and the “apparent Kd” value under setting [2] is 24.9 nM.

As to “UAGUAGAUCCGAGGAUAUACAAUCCGGAAACGGUACAUGAGGAUCACCCAUGUAGAAGGCGGAUCUACAGGUACUAAAGUACCG”, the “apparent Kd” value by setting is: under setting [1], 6.19 nM; under setting [2], 9.18 nM.

In the case of “GACUUGGCUACAUGAGGAUCACCCAUGUUUGACUGGAUCGAUUAGGAUAUAGUGAUAUGCAACAAUUAGAAGGGAUGUUUACGG”, the “apparent Kd” value by setting is: under setting [3], 52.9 nM; under setting [4], 42.2 nM.

As for “GAGCUCAAGCAGAAGGCCAUAUGUCAAUCGACAUGAGGAUCACCCAUGUAUGAGCUCGGCGUCGUGGAGGAUAUGCAGGCUCUA”, the “apparent Kd” value is, setting by setting: under setting [3], 351 nM; under setting [4], 17.6 nM.

Consider “GCCAUCGCAUGAGGAUAUGCUCCCGUUUCGGGAGCAGAAGGCAUGUCAAAAGACAUGAGGAUCACCCAUGUAGUUAAGAUGGCA”, for which the “apparent Kd” value came to 122 nM under setting [3] and 7.89 nM under setting [4].

As to “GGGUACAUCGGAGGAUAUCAUGUAAAUACAUGAGGAUCACCCAUGUCGCUGGAGACAUCGGAGAUUGAGAAGGCCGAUGUACCG”, the “apparent Kd” value under setting [3] was found to be 26.6 nM and the “apparent Kd” value under setting [4] stood at 303 nM.

Consider “UAAGCCGGGUCUGCAUGAGCUUACAUGAGGAUCACCCAUGUAAGAAGGGACGCUACGUUAAAGUGUCAGGAUAUUGCGAACGGG”, for which the “apparent Kd” value reads like this: under setting [1], 5.26 nM; under setting [2], 5.73 nM.

Regarding “ACAGAGGCUGACAUGAGGAUCACCCAUGUUAGAUUGUUAUGUCAGGAUAUUAUCUGGCAACCAGAUGAGAAGGGACCCUCUGUU”, the “apparent Kd” value reads like this: under setting [3], 21.5 nM; under setting [4], 7.68 nM.

On to “UAUUUAUAAUAUAUUAACAUGAGGAUCACCCAUGUCGCUAGACAGGAUAUAUUUUAUUUUUUUAAGUAGAAGGGUCAUAUAUUU”, for which the “apparent Kd” value runs as follows: under setting [3], 68 nM; under setting [4], 85.9 nM.

In the case of “UUUUAACAUGAGGAUCACCCAUGUGAGGAUAUCGAAAUUUAUAUUAAUAUUAAUUUUUCGAGAAGGCACAUUUU”, the “apparent Kd” value under setting [1] turned out to be 132 nM and the “apparent Kd” value under setting [2] was 150 nM.

On to “ACGACAAAAGUCGAACGAUGUAGCAGAAGGACAUGAGGAUCACCCAUGUAAAAUGUAACAGCCAUGUAGGAUAUGCUACAUCGA”, for which the “apparent Kd” value reads like this: under setting [1], 31.4 nM; under setting [2], 288 nM.

For the sequence “AAAAAGUCAGGAUAUGUCAAAAGUCACAAAAGUGACAAAAGACAGAAGGGACAUGAGGAUCACCCAUGUAAAAA”, the “apparent Kd” value was determined as 29 nM under setting [1] and 46.4 nM under setting [2].

“UAAAAGACUAGCUGGUAUCUCCACAUGAGGAUCACCCAUGUCUAGGAUAUGAGCAGCAAAGCUGCUUAGAAGGAGACGCUAGUC”: the “apparent Kd” value by setting is: under setting [1], 7.67 nM; under setting [2], 8.83 nM.

Consider “CGCUACACCCAGAAGGACAUGAGGAUCACCCAUGUAGGAUAUGGGAGACACAGUCCCGUGUAGAGAAACUACGCUAGUGUAGCG”, for which the “apparent Kd” value is, setting by setting: under setting [3], 344 nM; under setting [4], 112 nM.

For “AAUUUACAGGGAGGAUAUACAUGAGGAUCACCCAUGUAAUCAUAUGAUAUUUCUUUUGUAUGAGUGUAGAAGGCCCAACUACCA”, the “apparent Kd” value under setting [1] is 9.96 nM and the “apparent Kd” value under setting [2] came to 8.87 nM.

Take “AUAAUACAUGAGGAUCACCCAUGUAAUUUAACUUGUAAGAUCAAGGAUAUCAGCUCGAAUAGAGCUGAGAAGGUGAUCACAUGU”: the “apparent Kd” value amounted to 169 nM under setting [3] and 295 nM under setting [4].

As to “AAGCGAGGGACAGGAUAUGCGGCGGAACUCGCCGCAGAAGGGUCGACAUGAGGAUCACCCAUGUCCUUACGCUCCAAGUAGAGG”, the “apparent Kd” value reads like this: under setting [3], 181 nM; under setting [4], 451 nM.

With “GGGCCCGGUGUGAGGAUAUGCUCGGGUAAACUCGGGCAGAAGGCACAUGAGGAUCACCCAUGUAAGCCGGGCCC”, the “apparent Kd” value is 13.8 nM under setting [1] and 14.6 nM under setting [2].

“AGUCGGCGAGGAUAUACAUGAGGAUCACCCAUGUGAUAGAGUGCACGCGUACGUGUAUGUAGAAGGCGCUGACA”: the “apparent Kd” value is, setting by setting: under setting [1], 82 nM; under setting [2], 748 nM.

As for “UUACUUUUACAGAAGGUUUAAUAAUAUAUAAGAGAAGGAUAUGUAACAUGAGGAUCACCCAUGUUUCACCCAUAUGAGGAUCAU”, the “apparent Kd” value turned out to be 8.12 nM under setting [1] and 7.78 nM under setting [2].

For “GCACAUGGCAUAGGAUAUAGAACGAUAGUUGAAAUAGAUUGUUGGAAUUUACUAGAAGGAUGAGACAUGAGGAUCACCCAUGUA”, the “apparent Kd” value runs as follows: under setting [3], 34.9 nM; under setting [4], 28.6 nM.

For “AAUUACAUGUAGAAGGUACUAACAUAAGUGUUGUAAGGAUAUACCAAUUUAUUAGUUUUAAAGAUACAUGAGGAUCACCCAUGU”, the “apparent Kd” value is 12.5 nM under setting [3] and 8.22 nM under setting [4].

“UAAGAGUGAGGAUAUUCGUAGUACACGGAGACGUGUAUUACGGAGAAGGCACAUGAGGAUCACCCAUGUUCCUU”: the “apparent Kd” value was found to be 15.6 nM under setting [1] and 48.5 nM under setting [2].

“AGCACGAAGAUUAUUAUGAAUAAACAUGAGGAUCACCCAUGUAAGGAUAUCGACUCGAAUAGAGUCGAGAAGGUACAUACGUGC”: the “apparent Kd” value under setting [1] was determined as 11 nM and the “apparent Kd” value under setting [2] is 51.8 nM.

On to “CCGCCAUAAGUCAGGAUAUUCUUUAAGUUGUUGGAGAAGAAGGGACAUGAGGAUCACCCAUGUAAUAGGCCUCA”, for which the “apparent Kd” value runs as follows: under setting [1], 842 nM; under setting [2], 598 nM.

Turning to “CUGUCGAUAUCAGGAUAUCGAUUAAUUACAUGAGGAUCACCCAUGUUGACAUGGAAUAUAACUUGCGAGAAGGGAUUACGAUAG”, the “apparent Kd” value under setting [3] came out at 28.3 nM and the “apparent Kd” value under setting [4] was found to be 22.3 nM.

On to “UGUCACCGUGCAGGAUAUGCCUGCACGUCGCGGGCAGAAGGGCACAUGAGGAUCACCCAUGUAGAGCUGGGCUCGUCAAGGGAG”, for which the “apparent Kd” value is, setting by setting: under setting [1], 9.05 nM; under setting [2], 9.85 nM.

Turning to “CUGGUGUCAGGAUAUGCAUAGCAGUGACCGAAACCCGGUCAGCAGAAGGGACAUGAGGAUCACCCAUGUUAAUA”, the “apparent Kd” value was determined as 23 nM under setting [1] and 64.1 nM under setting [2].

Regarding “ACAAAUUAGUGAGGAUAUGCUUAAUUUAUAACUGCAGAAGGCACAUACCUCAAGACAUGAGGAUCACCCAUGUGGAAUAUAGAU”, the “apparent Kd” value under setting [1] was 25.4 nM and the “apparent Kd” value under setting [2] is 62.8 nM.

As for “ACAUGAGGAUCACCCAUGUUGAAUUAGGAUAUUUGACUGCACAUGAGGUUCACCCAUGUUCUACCGAAGAAGGGAUUAAUAAUU”, the “apparent Kd” value by setting is: under setting [3], 120 nM; under setting [4], 118 nM.

As to “GCACAUUUGUAAGGAUAUACAACAUGAGGAUCACCCAUGUGAUUGAAUUUAGUAGAAGGUACAGAAAUGAGUAUCACUUUUGUA”, the “apparent Kd” value amounted to 16.8 nM under setting [3] and 10.9 nM under setting [4].

For “GGUCCAUCAUGAGGAUAUGGCACCUUAUUGGUGCCAGAAGGCAUGUCUAUAGACAUGAGGAUCACCCAUGUAAUAAAUUGGACC”, the “apparent Kd” value under setting [3] stood at 790 nM and the “apparent Kd” value under setting [4] turned out to be 46.4 nM.

As for “GCUGCAUGCAGAGGAUAUGACACAUGAGGAUCACCCAUGUAAUAAAUGAGAAUUUCGAAUGUAACUCAGAAGGCUGCAUGCAGC”, the “apparent Kd” value came out at 54.2 nM under setting [1] and 186 nM under setting [2].

“AAAAAGUGAGGAUAUACGCUGUGGAGUAGACACAACCAGUCGUAGAAGGCACAUGAGGAUCACCCAUGUUCAAA”: the “apparent Kd” value came out at 27.2 nM under setting [1] and 30.1 nM under setting [2].

Turning to “AUUAUGUAAGGAUAUCUUACAUGUGACUUCGGUCACUGUUCAGAGAAGGUACAUGAGGAUCACCCAUGUAGAAC”, the “apparent Kd” value runs as follows: under setting [1], 17.9 nM; under setting [2], 18.4 nM.

In the case of “AUACAUGAGGAUCACCCAUGUAAUUAAUUAACUAGUAAGAUCUAGGAUAUCAGCUCGAAUAGAGCUGAGAAGGAGAUCACAUGU”, the “apparent Kd” value by setting is: under setting [3], 34 nM; under setting [4], 15.4 nM.

Take “AAUUUAAAGGGAGGAUAUACAUGAGGAUCACCCAUGUAAUCAUAUGAUAUUUUUUUUGUAUGAGUGUAGAAGGCCCAAAUAAAA”: the “apparent Kd” value is, setting by setting: under setting [1], 7.72 nM; under setting [2], 9.3 nM.

As to “CUCGUGUCAGGAUAUCGAUGGCGCCUCCGGGCGCCCGAACGCGAGAAGGGACAUGAGGAUCACCCAUGUAAAAC”, the “apparent Kd” value runs as follows: under setting [1], 71.8 nM; under setting [2], 159 nM.

In the case of “AAAAACUGAGGAUAUACGAAAAAAAAAAAAAAAAAAAAAAAACAUGAGGAUCACCCAUGUAGAAGGCAGAAAAA”, the “apparent Kd” value is, setting by setting: under setting [1], 50.4 nM; under setting [2], 38 nM.

“GGCGAACAGGCUAACAUGAGGAUCACCCAUGUGGACUCAUGGUAGGAUAUCGGGAAGGAGGAAACCGAGAAGGGCCGGUGAGCU”: the “apparent Kd” value is, setting by setting: under setting [3], 67.7 nM; under setting [4], 26.3 nM.

For the sequence “AACAUUGACAAGAAGGCAAACAUGAGGAUCACCCAUGUUCUGCAUGUAUAUUGAGGAUAUUGCCAAUGUAUGUGGAUCACCCAA”, the “apparent Kd” value reads like this: under setting [1], 6.76 nM; under setting [2], 14.8 nM.

With “GUGCCUCAGAACAUGAGGAUCACCCAUGUGCUGCGGGCACCGUAGGAUAUGAUGGUACGCUACCAUCAGAAGGAUGAUGGUACC”, the “apparent Kd” value was determined as 4.83 nM under setting [3] and 4.92 nM under setting [4].

For “UUCUUACAUGAGGAUCACCCAUGUCAGGAUAUCUCCUCACUGCGCUUGCGCAGUGAAUAGAGAAGGGACAGGCU”, the “apparent Kd” value under setting [1] came to 51.3 nM and the “apparent Kd” value under setting [2] was 43.8 nM.

In the case of “UCUAGACCGACAGGAUAUCAUGGCUGGAUAUAGUACAUGAGGAUCACCCAUGUCGGCUAGAGCGAUGAGAAGGGUCGGUUGCUC”, the “apparent Kd” value was 414 nM under setting [3] and 87.3 nM under setting [4].

As for “UUGAAUUUAAACAUGAGGAUCACCCAUGUGUCAUAGUUGAUAUAGGAUAUGUUUAUACUUUGAAAGCAGAAGGAUGACGAUACU”, the “apparent Kd” value was found to be 18.9 nM under setting [3] and 15.2 nM under setting [4].

The values are drawn from the EternaBench riboswitch data.
